Source: ChEMBL document CHEMBL1127326, “Antitumor agents. 148. Synthesis and biological evaluation of novel 4 beta-amino derivatives of etoposide with better pharmacological profiles” (1994)
Values joined by “and” are separate entries in the source; they are usually repeats but may differ in a detail not shown here. Identical values can stand only once.

Key:
KB [1] = assay: Cytotoxicity against KB cells after a 3 day incubation; type: functional, Homo sapiens; conditions: read-out: ID50 (the source's name)
Summary of the method: (§1)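 KB cells (parental ATCC line and resistant variants) exposed to drug at five concentrations […] for 3 days. ID50 is the concentration giving 50% reduction in cell number, derived from the degree of inhibition at the five concentrations.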

Tumor Cell line [2] = assay: Drug molar concentration required to inhibit 50% of human tumor cell growth; type: functional
Summary of the method: (§2)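 NCI panel of 54 human tumor lines from eight cancer types, mostly seeded at 20 000 cells/well. Cells were preincubated 24 h without drug, then exposed to five 10-fold dilutions for 48 h, fixed and stained with sulforhodamine B, and read spectrophotometrically. Versus control, GI50 (50% growth inhibition), TGI (0% growth) and LC50 (−50% growth) were calculated; mean graph midpoints average all lines.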

Tumor Cell line [3] = assay: Drug concentration required to inhibit total cell growth; type: functional, Homo sapiens; conditions: read-out: Log TGI (converted); summary of the method: as §2
Tumor Cell line [4] = assay: Drug concentration required to cause 50% cell death; type: functional, Homo sapiens; conditions: Homo sapiens, Tumor Cell line
Summary of the method: (§3)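 NCI in vitro panel of 54 human tumor cell lines from eight cancer types, mostly seeded at 20 000 cells/well and preincubated 24 h without drug. Five 10-fold dilutions were then added for a further 48 h. Cells were fixed in situ and stained with sulforhodamine B, and bound dye was read spectrophotometrically. LC50 (−50% growth versus control) was taken from five-point dose-response curves and reported as the log10 mean-graph midpoint across lines.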

[5] = target: T1, DNA topoisomerase II (Homo sapiens) (UniProt P11388+Q02880); assay: 50% inhibition of human DNA topoisomerase II; type: protein assay
[6] = target: T1, DNA topoisomerase II (Homo sapiens); assay: 50% inhibition of human DNA topoisomerase II was measured; type: protein assay
Nucleic Acid = assay: Percentage inhibition of cellular protein-DNA complex formation; type: functional; conditions: Homo sapiens
KB [7] = assay: 50% reduction in the number of KB ATCC cells; type: functional; conditions: Homo sapiens, read-out: ID50 (the source's name); summary of the method: as §1
KB [8] = assay: 50% reduction in the number of KB 7D (topoisomerase II, aMDR) resistant variant; type: functional, Homo sapiens; conditions: read-out: ID50 (the source's name); summary of the method: as §1
KB [9] = assay: 50% reduction in the number of KB V20C resistant variant; type: functional, Homo sapiens; conditions: read-out: ID50 (the source's name); summary of the method: as §1
Tumor Cell line [10] = assay: LC 50 is the concentration required to cause 50% cell death; type: functional; conditions: Homo sapiens, read-out: Log LC50 (the source's name) (converted); summary of the method: as §3
KB [11] = assay: Inhibitory dose value is the concentration which affords 50% reduction in the number of KB ATCC cells; type: functional; conditions: Homo sapiens, read-out: ID50 (the source's name); summary of the method: as §1

SMILES | GI50 (Tumor Cell line [2]) | TGI (Tumor Cell line [3]) | GI50 (Tumor Cell line [2]; Homo sapiens, Tumor Cell line) | TGI (Tumor Cell line [3]; Homo sapiens, Tumor Cell line) | LC50 (Tumor Cell line [4]) | further results
COc1cc([C@@H]2c3cc4c(cc3[C@@H](NCCN3CCOCC3)[C@H]3COC(=O)[C@H]23)OCO4)cc(OC)c1O [listing 1 of 2 here] | 1820 nM | 11500 nM |  |  |  | IC50 (KB [1]): 2000 nM
COc1cc([C@@H]2c3cc4c(cc3[C@@H](NCCN3CCOCC3)[C@H]3COC(=O)[C@H]23)OCO4)cc(OC)c1O [listing 2 of 2 here] |  |  | 2450 nM | 10000 nM |  | IC50 (KB [1]; Homo sapiens, KB, 72 h): 4000 nM
COc1cc([C@@H]2c3cc4c(cc3[C@@H](NCCN3CCCCC3)[C@H]3COC(=O)[C@H]23)OCO4)cc(OC)c1O |  |  | 427 nM | 3720 nM | 36.3 µM | IC50 (KB [1]; Homo sapiens, KB, 72 h): 1600 nM
COc1cc([C@@H]2c3cc4c(cc3[C@@H](NC3CCN(Cc5ccccc5)CC3)[C@H]3COC(=O)[C@H]23)OCO4)cc(OC)c1O [listing 1 of 2 here] |  |  |  |  |  | ID50 [5]: 100 µM; ID50 [6]: 50 µM
COc1cc([C@@H]2c3cc4c(cc3[C@@H](NCCN(C)C)[C@H]3COC(=O)[C@H]23)OCO4)cc(OC)c1O [listing 1 of 3 here] |  |  | 263 nM | 2510 nM | 21.9 µM | 
COc1cc([C@@H]2c3cc4c(cc3[C@@H](NCCCN(C)C)[C@H]3COC(=O)[C@H]23)OCO4)cc(OC)c1O [listing 1 of 2 here] |  |  | 550 nM | 2820 nM | 13.5 µM | IC50 (KB [1]): 1150 nM
COc1cc([C@@H]2c3cc4c(cc3[C@@H](NCCN(C)C)[C@H]3COC(=O)[C@H]23)OCO4)cc(OC)c1O [listing 2 of 3 here] |  |  |  |  |  | Complex formation (Nucleic Acid): 203% and 183%; ID50 [5]: 25 µM
COc1cc([C@@H]2c3cc4c(cc3[C@@H](NCCN(C)C)[C@H]3COC(=O)[C@H]23)OCO4)cc(OC)c1O [listing 3 of 3 here] |  |  | 155 nM | 1480 nM | 15.1 µM | IC50 (KB [7]): 400 nM; IC50 (KB [1]; Homo sapiens, KB, 72 h): 400 nM; IC50 (KB [8]; Homo sapiens, KB): 680 nM; IC50 (KB [9]; Homo sapiens, KB): 440 nM
COc1cc([C@@H]2c3cc4c(cc3[C@@H](NCCCN(C)C)[C@H]3COC(=O)[C@H]23)OCO4)cc(OC)c1O [listing 2 of 2 here] | 331 nM | 2190 nM |  |  |  | CC50 (Tumor Cell line [10]): 12.6 µM; IC50 (KB [8]; Homo sapiens, KB): 660 nM
COc1cc([C@@H]2c3cc4c(cc3[C@@H](Nc3ccc(C(=O)O)cc3)[C@H]3COC(=O)[C@H]23)OCO4)cc(OC)c1O | 12900 nM | 52500 nM |  |  |  | 
CCOC(=O)N1CCC(N[C@@H]2c3cc4c(cc3[C@@H](c3cc(OC)c(O)c(OC)c3)[C@H]3C(=O)OC[C@@H]32)OCO4)CC1 |  |  |  |  |  | ID50 [5]: 25 µM
COc1cc([C@@H]2c3cc4c(cc3[C@@H](NC3CCN(Cc5ccccc5)CC3)[C@H]3COC(=O)[C@H]23)OCO4)cc(OC)c1O [listing 2 of 2 here] | 174 nM | 1480 nM |  |  |  | IC50 (KB [1]): 27 nM; IC50 (KB [11]): 27 nM; IC50 (KB [8]): 50 nM; IC50 (KB [9]): 26 nM
